Active and inactive are the calls of the source. The rule behind the calls is not given here.
Key:
[1] = biological target: Voltage-gated L-type calcium channel (Rattus norvegicus, UniProt P22002+Q02485+P27732); assay: Displacement of [3H](-)D 888 from L-type calcium channel in rat cerebral cortex; format: tissue-based
Galanin receptor type 2 = Galanin receptor type 2 (Homo sapiens, UniProt O43603); assay: Displacement of [125I]Galanin from human recombinant GAL2 receptor expressed in CHO cells; format: cell-based
[2] = biological target: 5-hydroxytryptamine receptor 3A (Homo sapiens, UniProt P46098); assay: Displacement of [3H]BRL 43694 from human recombinant 5HT3 receptor expressed in CHO cells; format: cell-based
[3] = biological target: Muscarinic acetylcholine receptor M2 (Homo sapiens, UniProt P08172); assay: Displacement of [3H]AF-DX 384 from human recombinant muscarinic M2 receptor expressed in CHO cells; format: cell-based
[4] = biological target: Neurotensin receptor type 1 (Homo sapiens, UniProt P30989); assay: Displacement of [125I]Tyr3-neurotensin from human recombinant NT1 receptor expressed in H recombinant CHO cells; format: cell-based
[5] = biological target: 5-hydroxytryptamine receptor 5A (Homo sapiens, UniProt P47898); assay: Displacement of [3H]LSD from human recombinant 5HT5A receptor expressed in CHO cells; format: cell-based
Cannabinoid receptor 1 = Cannabinoid receptor 1 (Mus musculus, UniProt P47746); assay: Inhibition of mouse brain CB1 receptor
[6] = Displacement of [3H]flunitrazepam from BZD receptor in rat cerebral cortex; format: tissue-based
Adenosine receptor A1 = Adenosine receptor A1 (Homo sapiens, UniProt P30542); assay: Displacement of [3H]DPCPX from human recombinant A1 receptor expressed in CHO cells; format: cell-based
[7] = biological target: Neuropeptide Y receptor type 1 (Homo sapiens, UniProt P25929); assay: Displacement of [125I]peptide YY from human recombinant Y1 receptor expressed in […] cell
[8] = biological target: Sodium-dependent serotonin transporter (Homo sapiens, UniProt P31645); assay: Displacement of [3H]imipramine from human recombinant 5HT transporter expressed in CHO cells; format: cell-based
Substance-K receptor = Substance-K receptor (Homo sapiens, UniProt P21452); assay: Displacement of [125I]NKA from human recombinant NK2 receptor expressed in CHO cells; format: cell-based
Nociceptin receptor = Nociceptin receptor (Homo sapiens, UniProt P41146); assay: Displacement of [3H]nociceptin from human recombinant ORL1 receptor expressed in H recombinant HEK293 cells; format: cell-based
Neuromedin-K receptor = Neuromedin-K receptor (Homo sapiens, UniProt P29371); assay: Displacement of [3H]SR 142801 from human recombinant NK3 receptor expressed in CHO cells; format: cell-based
[9] = biological target: N-acyl-phosphatidylethanolamine-hydrolyzing phospholipase D (Mus musculus, UniProt Q8BH82); assay: Inhibition of mouse NAPEPLD
B2 bradykinin receptor = B2 bradykinin receptor (Homo sapiens, UniProt P30411); assay: Displacement of [3H]bradykinin from human recombinant bradykinin B2 receptor expressed in CHO cells; format: cell-based
Histamine H1 receptor = Histamine H1 receptor (Homo sapiens, UniProt P35367); assay: Displacement of [3H]pyrilamine from human recombinant histamine H1 receptor expressed in HEK293 cells; format: cell-based
Adenosine receptor A2a = Adenosine receptor A2a (Homo sapiens, UniProt P29274); assay: Displacement of [3H]CGS21680 from human recombinant A2A receptor expressed in HEK293 cells; format: cell-based
[10] = biological target: Adrenergic receptor alpha-2 (Rattus norvegicus, UniProt P22086+P19328+P22909); assay: Displacement of [3H][…] from alpha2 receptor in rat cerebral cortex; format: tissue-based
[11] = biological target: Cholecystokinin receptor type A (Homo sapiens, UniProt P32238); assay: Displacement of [125I]CCK-8 from human recombinant CCKA receptor expressed in CHO cells; format: cell-based
Endothelin-1 receptor = Endothelin-1 receptor (Homo sapiens, UniProt P25101); assay: Displacement of [125I]endothelin-1 from human recombinant ETA receptor expressed in CHO cells; format: cell-based
[12] = biological target: Adrenergic receptor alpha-1 (Rattus norvegicus, UniProt P15823+P23944+P43140); assay: Displacement of [3H]prazosine from alpha1 receptor in rat cerebral cortex; format: tissue-based
[13] = biological target: 5-hydroxytryptamine receptor 7 (Homo sapiens, UniProt P34969); assay: Displacement of [3H]LSD from human recombinant 5HT7 receptor expressed in CHO cells; format: cell-based
Mu-type opioid receptor = Mu-type opioid receptor (Homo sapiens, UniProt P35372); assay: Displacement of [3H]DAMGO from human recombinant mu opioid receptor expressed in HEK293 cells; format: cell-based
[14] = biological target: Melatonin receptor type 1A (Homo sapiens, UniProt P48039); assay: Displacement of [125I]2-iodomelatonin from human recombinant MT1 receptor expressed in CHO cells; format: cell-based
[15] = Displacement of [125I]VIP from human recombinant VIP receptor expressed in H recombinant CHO cells; format: cell-based
[16] = biological target: 5-hydroxytryptamine receptor 6 (Homo sapiens, UniProt P50406); assay: Displacement of [3H]LSD from human recombinant 5HT6 receptor expressed in CHO cells; format: cell-based
[17] = biological target: Fatty-acid amide hydrolase 1 (Mus musculus) (UniProt O08914); assay: Inhibition of mouse brain FAAH assessed as residual activity
Procedure, shortened: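 FAAH was pre-incubated 20 min with an excess of inhibitor, then dialyzed 18 h at 4 °C against 20 mM Tris–HCl (pH 7.0). Residual activity was assayed before and after dialysis and compared with untreated controls. In a separate run, enzyme was pre-incubated with inhibitor at room temperature for 0–60 min before substrate turnover was measured. Values are means ± S.D. of three independent experiments.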

[18] = Displacement of [3H]DADLE from human recombinant delta 2 opioid receptor expressed in CHO cells; format: cell-based
[19] = biological target: 5-hydroxytryptamine receptor 1B (Rattus norvegicus, UniProt P28564); assay: Displacement of [125I]CYP from 5HT1B receptor expressed in rat cerebral cortex; format: tissue-based
[20] = biological target: Beta-1 adrenergic receptor (Homo sapiens, UniProt P08588); assay: Displacement of [3H](-)CGP 12177 from human recombinant beta-1 receptor expressed in HEK293 cells; format: cell-based
[21] = biological target: Neuropeptide Y receptor type 2 (Homo sapiens, UniProt P49146); assay: Displacement of [125I]peptide YY from human recombinant Y2 receptor expressed in KAN-TS cells; format: cell-based
[22] = biological target: 5-hydroxytryptamine receptor 2A (Homo sapiens, UniProt P28223); assay: Displacement of [3H]Ketanserin from human recombinant 5HT2A receptor expressed in HEK293 cells; format: cell-based
[23] = biological target: Kappa-type opioid receptor (Rattus norvegicus, UniProt P34975); assay: Displacement of [3H]U69593 from rat recombinant kappa opioid receptor expressed in CHO cells; format: cell-based
[24] = biological target: Type-1 angiotensin II receptor (Homo sapiens, UniProt P30556); assay: Displacement of [125I][Sar1,Ile8]-AT II from human recombinant AT1 receptor expressed in HEK293 cells; format: cell-based
D(1A) dopamine receptor = D(1A) dopamine receptor (Homo sapiens, UniProt P21728); assay: Displacement of [3H]SCH 23390 from human recombinant dopamine D1 receptor expressed in CHO cells; format: cell-based
[25] = biological target: Muscarinic acetylcholine receptor M3 (Homo sapiens, UniProt P20309); assay: Displacement of [3H]4-DAMP from human recombinant muscarinic M3 receptor expressed in CHO cells; format: cell-based
[26] = biological target: Sodium-dependent dopamine transporter (Homo sapiens, UniProt Q01959); assay: Displacement of [3H]BTCP from human recombinant dopamine transporter expressed in CHO cells; format: cell-based

Neurotensin receptor type 1, sequence (P30989 whole entry): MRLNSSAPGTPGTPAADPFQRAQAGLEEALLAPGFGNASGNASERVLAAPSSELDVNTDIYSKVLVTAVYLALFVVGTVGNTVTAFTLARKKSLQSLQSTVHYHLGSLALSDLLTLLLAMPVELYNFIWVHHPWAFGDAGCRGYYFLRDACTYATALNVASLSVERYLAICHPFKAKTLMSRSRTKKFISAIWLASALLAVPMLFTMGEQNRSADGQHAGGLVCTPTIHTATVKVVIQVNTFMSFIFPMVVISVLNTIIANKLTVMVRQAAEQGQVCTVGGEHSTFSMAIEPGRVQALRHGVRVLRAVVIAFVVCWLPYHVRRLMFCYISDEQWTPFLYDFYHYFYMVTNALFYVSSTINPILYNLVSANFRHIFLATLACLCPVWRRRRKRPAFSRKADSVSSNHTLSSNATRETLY
Beta-1 adrenergic receptor, sequence (P08588 whole entry): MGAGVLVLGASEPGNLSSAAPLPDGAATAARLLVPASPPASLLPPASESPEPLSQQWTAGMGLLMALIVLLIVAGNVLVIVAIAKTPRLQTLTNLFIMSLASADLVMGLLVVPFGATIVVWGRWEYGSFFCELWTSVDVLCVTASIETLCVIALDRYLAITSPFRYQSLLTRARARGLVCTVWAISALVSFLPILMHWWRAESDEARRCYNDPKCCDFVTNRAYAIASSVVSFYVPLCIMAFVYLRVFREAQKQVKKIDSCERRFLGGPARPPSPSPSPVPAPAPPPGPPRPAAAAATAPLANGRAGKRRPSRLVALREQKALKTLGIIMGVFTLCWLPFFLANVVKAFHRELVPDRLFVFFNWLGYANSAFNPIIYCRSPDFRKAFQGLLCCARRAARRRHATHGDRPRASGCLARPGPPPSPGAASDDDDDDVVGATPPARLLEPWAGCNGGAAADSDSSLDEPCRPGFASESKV
Kappa-type opioid receptor, sequence (P34975 whole entry): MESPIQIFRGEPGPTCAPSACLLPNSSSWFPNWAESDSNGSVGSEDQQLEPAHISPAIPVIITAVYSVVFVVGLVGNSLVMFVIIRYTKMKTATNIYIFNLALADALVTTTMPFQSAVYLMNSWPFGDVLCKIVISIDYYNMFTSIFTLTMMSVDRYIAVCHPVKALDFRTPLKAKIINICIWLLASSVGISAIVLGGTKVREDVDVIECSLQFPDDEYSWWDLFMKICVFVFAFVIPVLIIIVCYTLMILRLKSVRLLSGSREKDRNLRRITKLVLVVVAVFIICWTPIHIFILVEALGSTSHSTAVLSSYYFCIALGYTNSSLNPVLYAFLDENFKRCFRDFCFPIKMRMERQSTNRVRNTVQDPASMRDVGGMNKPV
5-hydroxytryptamine receptor 2A, sequence (P28223 whole entry): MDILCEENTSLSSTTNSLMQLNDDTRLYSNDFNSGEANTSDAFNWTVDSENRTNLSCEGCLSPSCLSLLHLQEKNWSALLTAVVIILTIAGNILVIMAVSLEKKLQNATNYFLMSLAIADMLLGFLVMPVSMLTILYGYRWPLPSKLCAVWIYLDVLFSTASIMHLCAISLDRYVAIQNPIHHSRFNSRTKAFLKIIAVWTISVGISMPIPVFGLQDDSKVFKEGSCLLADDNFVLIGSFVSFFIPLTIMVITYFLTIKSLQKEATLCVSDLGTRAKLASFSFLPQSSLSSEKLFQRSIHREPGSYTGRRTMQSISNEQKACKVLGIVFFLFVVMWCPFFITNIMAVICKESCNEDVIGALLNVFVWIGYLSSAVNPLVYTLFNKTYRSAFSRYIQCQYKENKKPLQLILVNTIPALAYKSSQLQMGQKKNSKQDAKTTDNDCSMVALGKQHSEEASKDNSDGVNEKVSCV
5-hydroxytryptamine receptor 5A, sequence (P47898 whole entry): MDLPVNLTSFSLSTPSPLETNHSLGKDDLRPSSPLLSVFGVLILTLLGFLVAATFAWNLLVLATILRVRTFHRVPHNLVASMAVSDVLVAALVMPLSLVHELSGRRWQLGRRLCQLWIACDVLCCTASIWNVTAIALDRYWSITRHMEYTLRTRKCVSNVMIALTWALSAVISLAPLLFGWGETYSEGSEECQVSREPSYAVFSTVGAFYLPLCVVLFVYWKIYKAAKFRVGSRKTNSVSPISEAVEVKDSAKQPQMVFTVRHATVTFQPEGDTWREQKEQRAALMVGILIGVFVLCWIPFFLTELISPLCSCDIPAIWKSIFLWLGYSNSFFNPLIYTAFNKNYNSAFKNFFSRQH
Adenosine receptor A2a, sequence (P29274 whole entry): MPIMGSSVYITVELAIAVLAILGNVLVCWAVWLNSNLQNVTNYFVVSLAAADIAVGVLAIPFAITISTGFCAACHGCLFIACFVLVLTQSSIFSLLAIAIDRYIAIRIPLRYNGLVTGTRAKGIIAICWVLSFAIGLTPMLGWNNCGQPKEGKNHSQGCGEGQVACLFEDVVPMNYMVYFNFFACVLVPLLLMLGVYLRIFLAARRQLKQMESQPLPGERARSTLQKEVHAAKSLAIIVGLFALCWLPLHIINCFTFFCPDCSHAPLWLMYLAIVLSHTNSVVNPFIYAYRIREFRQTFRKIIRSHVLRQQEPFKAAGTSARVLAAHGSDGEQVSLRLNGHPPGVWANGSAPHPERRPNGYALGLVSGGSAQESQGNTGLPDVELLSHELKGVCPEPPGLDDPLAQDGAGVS
Fatty-acid amide hydrolase 1 (Mus musculus), sequence (O08914 whole entry): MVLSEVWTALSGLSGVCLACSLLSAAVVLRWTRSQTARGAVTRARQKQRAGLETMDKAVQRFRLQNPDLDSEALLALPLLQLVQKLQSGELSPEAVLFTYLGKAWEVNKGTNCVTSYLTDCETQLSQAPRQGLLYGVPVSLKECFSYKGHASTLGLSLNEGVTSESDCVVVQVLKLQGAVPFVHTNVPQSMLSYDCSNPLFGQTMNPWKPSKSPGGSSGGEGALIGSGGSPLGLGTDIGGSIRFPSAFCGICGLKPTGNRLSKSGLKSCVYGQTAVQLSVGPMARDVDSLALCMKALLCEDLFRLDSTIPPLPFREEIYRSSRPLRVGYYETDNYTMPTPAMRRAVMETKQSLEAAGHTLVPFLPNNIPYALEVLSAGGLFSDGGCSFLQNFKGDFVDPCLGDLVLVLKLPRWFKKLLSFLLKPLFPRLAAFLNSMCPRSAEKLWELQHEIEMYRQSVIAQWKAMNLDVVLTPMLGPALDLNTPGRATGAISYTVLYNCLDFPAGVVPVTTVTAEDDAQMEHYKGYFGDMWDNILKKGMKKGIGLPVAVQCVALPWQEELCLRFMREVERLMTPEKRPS
Cholecystokinin receptor type A, sequence (P32238 whole entry): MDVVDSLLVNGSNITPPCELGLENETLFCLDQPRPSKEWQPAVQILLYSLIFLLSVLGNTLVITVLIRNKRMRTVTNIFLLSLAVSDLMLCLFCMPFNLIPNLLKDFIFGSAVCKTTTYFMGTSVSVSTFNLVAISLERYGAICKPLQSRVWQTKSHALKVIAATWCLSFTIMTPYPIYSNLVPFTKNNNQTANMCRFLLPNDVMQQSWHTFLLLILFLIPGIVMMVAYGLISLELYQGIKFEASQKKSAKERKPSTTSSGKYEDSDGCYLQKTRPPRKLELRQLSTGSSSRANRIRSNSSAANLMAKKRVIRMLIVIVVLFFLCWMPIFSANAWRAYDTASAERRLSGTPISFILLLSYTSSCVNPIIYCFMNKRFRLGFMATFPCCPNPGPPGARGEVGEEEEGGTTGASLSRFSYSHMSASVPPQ
Endothelin-1 receptor, sequence (P25101 whole entry): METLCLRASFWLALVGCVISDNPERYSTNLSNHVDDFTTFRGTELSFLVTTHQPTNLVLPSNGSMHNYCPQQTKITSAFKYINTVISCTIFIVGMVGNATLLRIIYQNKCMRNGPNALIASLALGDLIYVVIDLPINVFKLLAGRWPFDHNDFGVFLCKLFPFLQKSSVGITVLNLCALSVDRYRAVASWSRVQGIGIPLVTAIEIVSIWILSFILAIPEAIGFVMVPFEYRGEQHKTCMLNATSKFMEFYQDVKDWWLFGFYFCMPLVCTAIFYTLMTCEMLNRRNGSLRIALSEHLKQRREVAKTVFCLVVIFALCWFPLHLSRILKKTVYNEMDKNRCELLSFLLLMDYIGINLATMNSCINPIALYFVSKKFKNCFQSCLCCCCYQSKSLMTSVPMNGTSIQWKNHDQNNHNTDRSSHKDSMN
5-hydroxytryptamine receptor 7, sequence (P34969 whole entry): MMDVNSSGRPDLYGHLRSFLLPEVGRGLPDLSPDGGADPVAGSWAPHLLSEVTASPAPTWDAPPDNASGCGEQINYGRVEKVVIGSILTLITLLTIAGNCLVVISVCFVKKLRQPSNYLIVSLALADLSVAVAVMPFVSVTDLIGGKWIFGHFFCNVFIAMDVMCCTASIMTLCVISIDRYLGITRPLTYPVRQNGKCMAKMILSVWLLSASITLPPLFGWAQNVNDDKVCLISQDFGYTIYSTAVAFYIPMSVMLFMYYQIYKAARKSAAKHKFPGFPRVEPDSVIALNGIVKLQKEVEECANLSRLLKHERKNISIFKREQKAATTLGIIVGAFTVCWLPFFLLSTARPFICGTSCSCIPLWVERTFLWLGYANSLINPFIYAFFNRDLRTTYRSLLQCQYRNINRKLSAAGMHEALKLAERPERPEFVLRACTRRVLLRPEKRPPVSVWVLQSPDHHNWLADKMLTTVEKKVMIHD
Neuropeptide Y receptor type 2, sequence (P49146 whole entry): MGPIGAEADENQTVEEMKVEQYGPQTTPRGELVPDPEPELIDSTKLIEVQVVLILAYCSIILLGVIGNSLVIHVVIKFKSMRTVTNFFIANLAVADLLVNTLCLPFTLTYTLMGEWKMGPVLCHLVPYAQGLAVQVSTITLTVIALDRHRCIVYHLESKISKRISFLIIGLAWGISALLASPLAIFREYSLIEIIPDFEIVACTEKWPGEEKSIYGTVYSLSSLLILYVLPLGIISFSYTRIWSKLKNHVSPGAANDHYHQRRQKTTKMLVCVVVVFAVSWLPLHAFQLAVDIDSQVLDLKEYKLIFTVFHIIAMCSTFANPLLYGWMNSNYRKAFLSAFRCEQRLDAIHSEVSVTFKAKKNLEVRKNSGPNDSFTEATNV

C/C(=N\OC(=O)Nc1ccccc1)c1cccc(-c2cccs2)c1
IC50 [1]: > 10 µM | IC50 (Galanin receptor type 2): > 10 µM | IC50 [2]: > 10 µM | IC50 [3]: > 10 µM | IC50 [4]: > 10 µM | IC50 [5]: 1 µM | IC50 (Cannabinoid receptor 1): > 10 µM | IC50 [6]: 1 µM | IC50 (Adenosine receptor A1): > 10 µM | IC50 [7]: > 10 µM | IC50 [8]: > 10 µM | IC50 (Substance-K receptor): > 10 µM | IC50 (Nociceptin receptor): > 10 µM | IC50 (Neuromedin-K receptor): > 10 µM | IC50 [9]: > 10 µM | IC50 (B2 bradykinin receptor): > 10 µM | IC50 (Histamine H1 receptor): > 10 µM | IC50 (Adenosine receptor A2a): > 10 µM | IC50 [10]: > 10 µM | IC50 [11]: 1 µM | IC50 (Endothelin-1 receptor): > 10 µM | IC50 [12]: > 10 µM | IC50 [13]: > 10 µM | IC50 (Mu-type opioid receptor): > 10 µM | IC50 [14]: > 10 µM | IC50 [15]: > 10 µM | IC50 [16]: > 10 µM | inhibition [17]: Active | IC50 [18]: 1 µM | IC50 [19]: > 10 µM | IC50 [20]: > 10 µM | IC50 [21]: > 10 µM | IC50 [22]: > 10 µM | IC50 [23]: > 10 µM | IC50 [24]: > 10 µM | IC50 (D(1A) dopamine receptor): > 10 µM | IC50 [25]: > 10 µM | IC50 [26]: > 10 µM
